One data set deals with T1, Toll-like receptor 7 (Homo sapiens, UniProt Q9NYK1).
T1 sequence (Q9NYK1 whole entry): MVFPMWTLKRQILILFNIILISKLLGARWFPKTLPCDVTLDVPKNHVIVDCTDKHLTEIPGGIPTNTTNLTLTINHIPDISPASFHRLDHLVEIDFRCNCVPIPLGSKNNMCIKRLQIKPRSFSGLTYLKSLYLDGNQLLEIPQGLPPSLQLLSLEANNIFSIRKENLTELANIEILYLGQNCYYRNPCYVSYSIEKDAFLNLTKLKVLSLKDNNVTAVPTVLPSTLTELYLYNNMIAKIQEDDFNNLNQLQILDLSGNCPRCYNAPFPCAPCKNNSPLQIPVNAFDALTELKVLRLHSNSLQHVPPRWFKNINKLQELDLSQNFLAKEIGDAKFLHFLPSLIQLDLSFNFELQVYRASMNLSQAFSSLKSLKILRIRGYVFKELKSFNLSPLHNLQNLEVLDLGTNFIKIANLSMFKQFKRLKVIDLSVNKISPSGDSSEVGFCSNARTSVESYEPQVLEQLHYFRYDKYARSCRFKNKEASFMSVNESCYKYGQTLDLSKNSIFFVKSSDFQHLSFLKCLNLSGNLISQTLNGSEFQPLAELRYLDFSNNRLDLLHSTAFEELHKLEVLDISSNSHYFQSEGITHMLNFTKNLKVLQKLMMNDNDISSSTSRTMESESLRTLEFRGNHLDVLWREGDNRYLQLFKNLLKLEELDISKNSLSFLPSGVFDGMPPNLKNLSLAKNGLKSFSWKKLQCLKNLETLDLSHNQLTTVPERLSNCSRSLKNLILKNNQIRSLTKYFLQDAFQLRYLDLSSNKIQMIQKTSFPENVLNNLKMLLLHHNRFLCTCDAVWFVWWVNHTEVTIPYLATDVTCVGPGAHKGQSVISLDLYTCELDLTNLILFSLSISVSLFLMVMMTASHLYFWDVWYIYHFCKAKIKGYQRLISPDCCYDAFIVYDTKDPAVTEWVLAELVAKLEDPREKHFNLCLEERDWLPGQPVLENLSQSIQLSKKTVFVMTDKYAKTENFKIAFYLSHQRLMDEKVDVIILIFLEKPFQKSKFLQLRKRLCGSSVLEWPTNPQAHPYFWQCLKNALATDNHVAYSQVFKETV
Kind of data set: Agonist activity at human TLR7 expressed in HEK293 cells coexpressing pNiFty2-SEAP reporter by reporter gene assay. Type of data set: functional, cell-based. In a few lines:
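HEK293 cells stably transfected with human TLR7 and an NF-kB-driven SEAP reporter; agonist activity read as reporter output and expressed as EC50.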
On the technique in general: A reporter such as luciferase makes a cellular process visible.

Data set [1] deals with PBMC. Nature of the data set: Induction of type 1 IFN secretion in human PBMC at 3000 nM after 18 hrs by ELISA. Type of data set: cell-based. Particulars: 3 µM. The method in brief: (§1)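 Human peripheral blood mononuclear cells incubated with compound; IFN in culture supernatants quantified by human ELISA.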
The test system of data set [2] is PBMC. Kind of data set: Induction of type 1 IFN secretion in human PBMC at 300 nM after 18 hrs by ELISA. Type of data set: cell-based. Conditions: 0.3 µM. Background: An ELISA detects its analyte on a solid surface through an enzyme-linked reagent.
Data set [3] relates to PBMC. Nature of the data set: Induction of type 1 IFN secretion in human PBMC at 1000 nM after 18 hrs by ELISA. The format is cell-based. Conditions: 1 µM.
The test system of data set [4] is PBMC. Kind of data set: Induction of type 1 IFN secretion in human PBMC at 10000 nM after 18 hrs by ELISA. The format is cell-based. Conditions: 10 µM. In a few lines:
as §1

The test system of data set [5] is PBMC. Kind of data set: Induction of type 1 IFN secretion in human PBMC at 100 nM after 18 hrs by ELISA. Type of data set: cell-based. Conditions: 0.1 µM.
Data set [6] deals with PBMC. Nature of the data set: Induction of type 1 IFN secretion in human PBMC at 30 nM after 18 hrs by ELISA. Conditions: 0.03 µM. The format is cell-based.
A short description of data set [7]: Half life in human plasma by […] analysis.
The test system of data set [8] is PBMC. Nature of the data set: Induction of type 1 IFN secretion in human PBMC at 10 nM after 18 hrs by ELISA. The format is cell-based. Conditions: 0.01 µM.
The subject of data set [9] is Rattus norvegicus. Nature of the data set: Induction of IFN secretion in Brown Norway rat plasma at 0.1 mg/kg, intratracheally measured after 2 to 24 hrs by CPE reduction assay. Type of data set: organism-based. Particulars: in vivo, inhaled_or_intranasal. Set-up: dose 0.1 mg/kg, route endotracheal.
Data set [10] has as its system Rattus norvegicus. Nature of the data set: Antiinflammatory activity in ovalbumin and […] hydroxide adjuvant-sensitized Brown Norway rat assessed as inhibition of allergen-induced eosinophils influx at 1 mg/kg, intratracheally administered 2 hrs before allergen challenge measured after 24 hrs. Type of data set: functional, organism-based. Set-up: dose 1 mg/kg.

Data set [11] concerns Rattus norvegicus. Nature of the data set: Induction of IFN secretion in Brown Norway rat plasma at up to 10 mg/kg, intratracheally measured after 2 to 24 hrs by CPE reduction assay. Type of data set: organism-based. On the set-up: dose 10 mg/kg, route endotracheal. Conditions: in vivo, inhaled_or_intranasal.
A short description of data set [12]: Half life in rat plasma by […] analysis. Type of data set: ADME, cell-free.
A further data set has as its target T2, Toll-like receptor 8 (Homo sapiens, UniProt Q9NR97).
T2 sequence (Q9NR97 whole entry): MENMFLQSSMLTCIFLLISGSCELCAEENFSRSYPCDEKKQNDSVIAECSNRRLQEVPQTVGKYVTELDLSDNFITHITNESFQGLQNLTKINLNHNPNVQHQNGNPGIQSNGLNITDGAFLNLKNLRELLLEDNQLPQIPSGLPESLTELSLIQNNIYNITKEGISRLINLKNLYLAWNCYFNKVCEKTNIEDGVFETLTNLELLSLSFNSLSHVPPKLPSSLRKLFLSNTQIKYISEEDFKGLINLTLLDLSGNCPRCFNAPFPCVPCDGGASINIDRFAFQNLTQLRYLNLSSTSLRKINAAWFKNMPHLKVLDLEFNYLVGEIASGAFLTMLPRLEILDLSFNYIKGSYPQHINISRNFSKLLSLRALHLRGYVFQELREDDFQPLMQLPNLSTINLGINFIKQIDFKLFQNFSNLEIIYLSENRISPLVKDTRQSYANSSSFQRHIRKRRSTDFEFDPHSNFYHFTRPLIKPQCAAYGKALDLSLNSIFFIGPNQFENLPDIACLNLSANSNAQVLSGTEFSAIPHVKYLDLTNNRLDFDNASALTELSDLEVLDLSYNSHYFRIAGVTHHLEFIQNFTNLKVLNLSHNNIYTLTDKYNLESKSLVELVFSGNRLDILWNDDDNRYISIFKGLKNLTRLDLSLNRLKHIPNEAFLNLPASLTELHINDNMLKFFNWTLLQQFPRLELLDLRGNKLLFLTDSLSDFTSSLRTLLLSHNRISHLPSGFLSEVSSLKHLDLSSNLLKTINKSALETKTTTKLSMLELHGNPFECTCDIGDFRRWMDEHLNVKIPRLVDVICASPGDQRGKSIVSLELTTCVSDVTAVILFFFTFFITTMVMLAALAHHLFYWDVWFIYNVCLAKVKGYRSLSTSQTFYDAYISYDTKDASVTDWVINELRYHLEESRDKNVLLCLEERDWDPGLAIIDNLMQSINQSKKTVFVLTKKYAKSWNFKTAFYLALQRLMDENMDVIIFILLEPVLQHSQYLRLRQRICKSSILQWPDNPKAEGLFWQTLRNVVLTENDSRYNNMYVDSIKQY
Nature of the data set: Agonist activity at TLR8. Type of data set: functional.

Data set [13] concerns PBMC. Nature of the data set: Induction of type 1 IFN secretion in human PBMC at 3 nM after 18 hrs by ELISA. Type of data set: cell-based. Conditions: 0.003 µM.
In data set [14] the test system is Rattus norvegicus. Nature of the data set: Antiinflammatory activity in ovalbumin and […] hydroxide adjuvant-sensitized intratracheally dosed Brown Norway rat assessed as inhibition of allergen-induced eosinophils influx administered 2 hrs before allergen challenge measured after 24 hrs. The format is functional, organism-based.

Here are results for 17 compounds from ChEMBL document CHEMBL1156980, “Synthesis and biological evaluation of 8-oxoadenine derivatives as toll-like receptor 7 agonists introducing the antedrug concept” (J Med Chem, 2010).

The source made the active and inactive calls. No cut-off for these calls is given here.

What is called EC50 is the concentration at which the effect is half-maximal. Read a high EC50 as weaker potency. In general, half-life refers to how long it takes for the measured level to halve. A lower half-life goes with fast loss.

On Toll-like receptor 7, `COCCOc1nc(N)c2[nH]c(=O)n(Cc3ccccc3)c2n1` registered a 50% effective concentration (EC50) of 399 nM.

Consider `CCCCOc1nc(N)c2[nH]c(=O)n(Cc3cccc(CC(=O)O)c3)c2n1`, for which the Activity is 1.25 nM in the data set on PBMC [1]; under 1.25 nM in the data set with PBMC [2]; under 1.25 nM with PBMC [3]; 1.25 nM in the data set with PBMC [4]; under 1.25 nM with PBMC [5]; under 1.25 nM in the data set with PBMC [6].

`CCCCOc1nc(N)c2[nH]c(=O)n(Cc3ccc(CC(=O)OC)cc3)c2n1` had a half-life in [7] of 21.9 min. The same compound yielded an EC50 on Toll-like receptor 7 of 10.3 nM.

`CCCCOc1nc(N)c2[nH]c(=O)n(Cc3ccccc3C(=O)OC)c2n1`: in data set [7], the half-life was over 98 min. This compound also showed a half-maximal effective concentration (EC50) at Toll-like receptor 7 of 609 nM.

For `CCOCc1nc2c(N)nc3ccccc3c2n1CC(C)(C)O` [RESIQUIMOD], the Activity is recorded as under 1.25 nM with PBMC [8]; 7.26 nM in the data set on PBMC [2]; 7.75 nM in the data set on PBMC [3]; “Toxic” in the data set on Rattus norvegicus [9]; 5.61 nM with PBMC [5]; “Non-toxic” in the data set with Rattus norvegicus [11]. The same compound yielded an Activity with PBMC [6] of 1.25 nM. In the data set on Rattus norvegicus [10], the result was Active.

`CCCCOc1nc(N)c2[nH]c(=O)n(Cc3ccccc3CC(=O)OC)c2n1` displayed a half-life in data set [7] of over 98 min. Besides, on Toll-like receptor 7, the EC50 turned out to be 467 nM.

In turn, `CCCCOc1nc(N)c2[nH]c(=O)n(Cc3cc(CC(=O)OC)ccc3OC)c2n1` registered a half-life in data set [7] of 98 min. Also, the EC50 at Toll-like receptor 7 was 108 nM.

Turning to `CCCCOc1nc(N)c2[nH]c(=O)n(Cc3ccc(C(=O)OC)cc3)c2n1`, the half-life in [7] was over 98 min. Also, the EC50 on Toll-like receptor 7 was found to be 72.9 nM.

Regarding `CCCCOc1nc(N)c2nc(O)n(Cc3ccccc3)c2n1`, the EC50 at Toll-like receptor 7 was determined as 63.7 nM. In other words, the double-digit nanomolar range.

For the compound `CCCCOc1nc(N)c2[nH]c(=O)n(Cc3cccc(C(C)C(=O)OC)c3)c2n1` (stereo unspecified), in [7], the half-life is over 98 min. On Toll-like receptor 7, this compound yielded an EC50 of 75 nM.

Consider `CCCCOc1nc(N)c2[nH]c(=O)n(Cc3cccc(CC(=O)OC)c3)c2n1`, for which the Activity in the data set with PBMC [8] was 1.61 nM; in the data set with PBMC [2], 8.37 nM; in the data set on PBMC [3], 6.2 nM; in the data set on PBMC [13] it was under 1.25 nM; in the data set on PBMC [5], 8.17 nM; with Rattus norvegicus [14] it was “Dose-dependent effect”. Also, the Activity with PBMC [6] was found to be 4.71 nM. Besides, the half-life is under 0.04 min in [12] and 2.6 min in data set [7]. Moreover, the concentration for a half-maximal effect (EC50) at Toll-like receptor 8 is over 10000 nM; at Toll-like receptor 7 it was 50.1 nM.

`CCCCOc1nc(N)c2[nH]c(=O)n(Cc3cccc(C(=O)OC)c3)c2n1`: in data set [7], the half-life was over 98 min. For the same compound, the EC50 on Toll-like receptor 7 worked out at 51.5 nM.

For `CCCCOc1nc(N)c2[nH]c(=O)n(Cc3ccc(OC)c(CC(=O)OC)c3)c2n1`, in data set [7], the half-life is over 98 min. At Toll-like receptor 7, this compound gave an EC50 of 8.1 nM.

In turn, `CCCCOc1nc(N)c2[nH]c(=O)n(Cc3ccc(F)c(CC(=O)OC)c3)c2n1` yielded a half-life in data set [7] of 13.1 min. On Toll-like receptor 7, this compound displayed an EC50 of 25.7 nM.

As to `CCCCOc1nc(N)c2[nH]c(=O)n(Cc3cccc(CC(=O)OCC)c3)c2n1`, the half-life in [7] stood at 9 min. Further, the EC50 at Toll-like receptor 7 was 188 nM.

On to `COCCOc1nc(N)c2[nH]c(=O)n(Cc3cccc(CC(=O)OC)c3)c2n1`, for which the half-life in [7] turned out to be 1.4 min. Besides, the EC50 at Toll-like receptor 7 turned out to be 312 nM.

Turning to `CCCCOc1nc(N)c2[nH]c(=O)n(Cc3cccc(CCC(=O)OC)c3)c2n1`, in [7], the half-life is over 98 min. The compound further gave an EC50 on Toll-like receptor 7 of 87.5 nM.
